Results: ChEMBL document CHEMBL1158484 (J Med Chem, 2009)
pIC50: −log10 of the molar value. Calls of active or inactive are those of the source. The calls are words filed in the database; no cut-off is given here.

Tests used:
L6 = test: Cytotoxicity against rat L6 cells after 70 hrs by alamar blue assay; type: cell-based; conditions: L6, 70 h
[1] = tested on: Trypanosoma brucei rhodesiense; test: Antitrypanosomal activity against bloodstream Trypanosoma brucei rhodesiense STIB900 after 70 hrs by alamar blue assay; type: functional, organism-based; conditions: STIB900, 70 h
How it was run: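 Bloodstream forms, 2000 per well, in supplemented MEM with Earle's salts (0.2 mM 2-mercaptoethanol, 1 mM pyruvate, 0.5 mM hypoxanthine, 15% heat-inactivated horse serum). Serial dilutions, 70 h at 37 °C, 5% CO2. IC50 from sigmoidal curves; two independent runs in duplicate. DMSO ≤1%.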

[2] = Selectivity index, ratio of IC50 for rat L6 cells to IC50 for bloodstream Trypanosoma brucei rhodesiense STIB900; type: toxicity, cell-based; conditions: read-out: Ratio IC50
Plasmodium falciparum = test: Antiplasmodial activity after 48 hrs against chloroquine-resistant Plasmodium falciparum K1 infected human erythrocytes by [3H]hypoxanthine uptake; type: functional, organism-based
[3] = Selectivity index, ratio of IC50 for rat L6 cells to IC50 for chloroquine-resistant Plasmodium falciparum K1; type: toxicity, cell-based; conditions: read-out: Ratio IC50
How it was run: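 Ratio of L6 IC50 to P. falciparum K1 IC50. L6: 4000 cells, 70 h at 37 °C, Alamar blue fluorescence. Parasites: infected human erythrocytes (1.25% hematocrit, 0.3% parasitemia) in low-O2 gas for 48 h, then [3H]-hypoxanthine for 24 h, uptake counted. Sigmoidal IC50s, two independent runs in duplicate.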

Leishmania donovani [4] = test: Antileishmanial activity against axenic amastigotes of Leishmania donovani MHOM/SD/62/1S-CL2D after 72 hrs; type: functional, organism-based
How it was run: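 Axenic amastigotes (adapted from promastigotes), 6×10^4 per well, amastigote medium, 37 °C. 2-fold compound dilutions; 72 h at 37 °C, humidified 5% CO2. Growth read by tetrazolium CellTiter absorbance at 490 nm several hours after reagent addition. IC50 from four-parameter dose–response fit. DMSO ≤1%.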

[5] = Selectivity index, ratio of IC50 for rat L6 cells to IC50 for axenic amastigotes of Leishmania donovani MHOM/SD/62/1S-CL2D; type: toxicity, cell-based; conditions: read-out: Ratio IC50
How it was run: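 Ratio of L6 IC50 to L. donovani IC50. L6: 4000 cells in RPMI 1640 with 10% FBS, 70 h at 37 °C, then Alamar blue 2–3 h, fluorescence 536/588 nm. Leishmania: 6×10^4 axenic amastigotes per well, 2-fold dilutions, 72 h at 37 °C in 5% CO2, tetrazolium CellTiter read at 490 nm. IC50 from a four-parameter dose–response fit.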

[6] = tested on: Trypanosoma brucei rhodesiense; test: Antitrypanosomal activity against bloodstream Trypanosoma brucei rhodesiense STIB900 infected in NMRI mouse assessed as parasite free mouse survival at 100 mg/kg, po administered for 4 consecutive days from day 3 to 6 postinfection measured up to 60 days; type: functional, organism-based; parameters: dose 100 mg/kg
[7] = tested on: Trypanosoma brucei rhodesiense; test: Antitrypanosomal activity against bloodstream Trypanosoma brucei rhodesiense STIB900 infected in NMRI mouse assessed as survival rate at 100 mg/kg, po administered 4 consecutive days from day 3 to 6 postinfection; type: functional
How it was run: (§1)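 Female NMRI mice infected ip with 2×10^4 STIB900 bloodstream forms. Groups of four treated on days 3–6 postinfection. Compounds in DMSO diluted with water to a final 10% DMSO. Untreated infected controls. Tail blood checked for parasitemia to day 60. Surviving aparasitemic mice at day 60 scored cured; mean survival time in days from recorded deaths.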

[8] = tested on: Trypanosoma brucei rhodesiense; test: Antitrypanosomal activity against bloodstream Trypanosoma brucei rhodesiense STIB900 infected in NMRI mouse assessed as parasite free mouse survival at 5 mg/kg, ip administered for 4 consecutive days from day 3 to 6 postinfection measured up to 60 days; type: functional, organism-based; parameters: dose 5 mg/kg
How it was run: (§2)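 Female NMRI mice infected ip with 2×10^4 STIB900 bloodstream forms; groups of four dosed on 4 consecutive days, days 3-6 postinfection. Compounds in DMSO diluted with water to 10% DMSO. Untreated infected controls. Tail-blood parasitemia followed to day 60; surviving aparasitemic mice at day 60 scored cured; mean survival time recorded.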

[9] = tested on: Trypanosoma brucei rhodesiense; test: Antitrypanosomal activity against bloodstream Trypanosoma brucei rhodesiense STIB900 infected in NMRI mouse assessed as survival rate at 5 mg/kg, ip administered 4 consecutive days from day 3 to 6 postinfection; type: functional; conditions: route intraperitoneal; how it was run: as §1
[10] = tested on: Trypanosoma brucei rhodesiense; test: Ratio compound IC50 to pentamidine IC50 for Trypanosoma brucei rhodesiense STIB900; type: functional
Leishmania donovani [11] = test: Ratio of compound IC50 to pentamidine IC50 for Leishmania donovani MHOM/SD/62/1S-CL2D; type: functional
[12] = tested on: Trypanosoma brucei rhodesiense; test: Antitrypanosomal activity against bloodstream Trypanosoma brucei rhodesiense STIB900 infected in NMRI mouse assessed as parasite free mouse survival at 25 mg/kg, po administered for 4 consecutive days from day 3 to 6 postinfection measured up to 60 days; type: functional, organism-based; parameters: dose 25 mg/kg; how it was run: as §2
[13] = tested on: Trypanosoma brucei rhodesiense; test: Antitrypanosomal activity against bloodstream Trypanosoma brucei rhodesiense STIB900 infected in NMRI mouse assessed as survival rate at 25 mg/kg, po administered 4 consecutive days from day 3 to 6 postinfection; type: functional; how it was run: as §1
[14] = tested on: Trypanosoma brucei rhodesiense; test: Antitrypanosomal activity against bloodstream Trypanosoma brucei rhodesiense STIB900 infected in NMRI mouse assessed as parasite free mouse survival at 2 mg/kg, ip administered for 4 consecutive days from day 3 to 6 postinfection measured up to 60 days; type: functional, organism-based; parameters: dose 2 mg/kg; how it was run: as §1
[15] = tested on: Trypanosoma brucei rhodesiense; test: Antitrypanosomal activity against bloodstream Trypanosoma brucei rhodesiense STIB900 infected in NMRI mouse assessed as survival rate at 2 mg/kg, ip administered 4 consecutive days from day 3 to 6 postinfection; type: functional; conditions: route intraperitoneal; how it was run: as §1
[16] = tested on: Trypanosoma brucei rhodesiense; test: Antitrypanosomal activity against bloodstream Trypanosoma brucei rhodesiense STIB900 infected in NMRI mouse assessed as survival rate at 1 mg/kg, ip administered 4 consecutive days from day 3 to 6 postinfection; type: functional; conditions: route intraperitoneal; how it was run: as §1
[17] = tested on: Trypanosoma brucei brucei; test: Antitrypanosomal activity against second-stage Trypanosoma brucei brucei GVR35 infected in african sleeping sickness CNS mouse model; type: functional, organism-based

Row | SMILES | pIC50 (L6) | pIC50 [1] | selectivity ratio [2] | pIC50 (Plasmodium falciparum) | selectivity ratio [3] | pIC50 (Leishmania donovani [4]) | selectivity ratio [5] | Activity [6] | Survival [7] | Activity [8] | Survival [9] | Ratio IC50 [10] | Ratio IC50 (Leishmania donovani [11]) | Activity [12] | Survival [13] | Activity [14] | Survival [15] | Survival [16] | Activity [17]
1 | N/C(=N\O)c1cc(OCCCCCOc2ccnc(/C(N)=N/O)c2)ccn1 | 3.80 | 4.92 | 13 | < 5.68 | < 76 | 4.35 | 4 | inactive | 14.25 days | – | – | – | – | – | – | – | – | – | –
2 | c1cc(OCCCCCOc2ccnc(C3=NCCN3)c2)cc(C2=NCCN2)n1 | 4.09 | 4.90 | 6 | 5.37 | 19 | < 4.00 | < 1 | – | – | – | – | – | – | – | – | – | – | – | –
3 | N=C(N)c1ccc(OCCCCCOc2ccc(C(=N)N)cn2)nc1 | 3.86 | 7.15 | 1960 | 6.48 | 416 | 4.41 | 4 | – | – | inactive | 17.75 days | – | – | – | – | – | – | – | –
4 | N=C(N)c1ccc(OCCCCCOc2ccc(C(=N)N)nc2)cn1 | 5.31 | 9.00 | 4900 | 8.05 | 544 | 6.33 | 11 | – | – | – | >36 days | 3 | 4 | – | – | – | – | – | –
5 | CO/N=C(/N)c1ccc(OCCCCCOc2ccc(/C(N)=N\OC)nc2)cn1 | 4.40 | 4.29 | < 1 | 5.46 | 11 | < 4.30 | < 1 | – | – | – | – | – | – | inactive | 19.5 days | – | – | – | –
6 | CC(C)NC(=N)c1ccc(OCCCCCOc2ccc(C(=N)NC(C)C)cn2)nc1 | < 3.81 | 6.56 | > 562 | 6.59 | > 605 | < 4.00 | 2 | – | – | – | – | – | – | – | – | – | – | – | –
7 | N=C(N)c1ccc(OCCCCCOc2ccc(C(=N)N)cc2)cc1 [PENTAMIDINE] | – | – | – | – | – | – | – | – | – | – | >45 days | – | – | – | – | – | – | – | –
8 | Nc1nc(N)nc(Nc2ccc([As]3SCC(CO)S3)cc2)n1 (centres undefined) [MELARSOPROL] | – | – | – | – | – | – | – | – | – | – | – | – | – | – | – | Active | >60 days | >51.5 days | –
9 | CO/N=C(\N)c1ccc(OCCCCCOc2ccc(/C(N)=N\OC)cn2)nc1 | < 3.73 | 4.59 | > 7 | 5.65 | > 83 | < 4.00 | 2 | – | – | – | – | – | – | – | – | – | – | – | –
10 | c1cc(OCCCCCOc2cccc(C3=NCCN3)n2)nc(C2=NCCN2)c1 | 4.84 | 5.51 | 5 | 6.25 | 26 | 4.62 | < 1 | – | – | – | – | – | – | – | – | – | – | – | –
11 | CO/N=C(\N)c1cc(OCCCCCOc2ccnc(/C(N)=N/OC)c2)ccn1 | 3.86 | 4.74 | 8 | < 5.70 | < 69 | < 4.00 | 1 | inactive | 11.75 days | – | – | – | – | – | – | – | – | – | –
12 | N/C(=N\O)c1cccc(OCCCCCOc2cccc(/C(N)=N/O)n2)n1 | 4.28 | 4.72 | 3 | 4.98 | 5 | < 4.30 | 1 | – | – | – | – | – | – | – | – | – | – | – | –
13 | CC(C)NC(=N)c1ccc(OCCCCCOc2ccc(C(=N)NC(C)C)nc2)cn1 | 3.83 | 7.47 | 4350 | 8.22 | 24700 | 5.22 | 25 | – | – | inactive | 18.5 days | – | – | – | – | – | – | – | –
14 | c1cc(OCCCCCOc2ccc(C3=NCCN3)cn2)ncc1C1=NCCN1 | 3.95 | 5.85 | 78 | 5.73 | 60 | < 4.00 | 1 | – | – | – | – | – | – | – | – | – | – | – | –
15 | c1cc(C2=NCCN2)ncc1OCCCCCOc1ccc(C2=NCCN2)nc1 | 4.08 | 6.77 | 484 | 7.44 | 2290 | 4.44 | 2 | – | – | inactive | 12.75 days | – | – | – | – | – | – | – | –
16 | N=C(N)c1cccc(OCCCCCOc2cccc(C(=N)N)n2)n1 | 3.94 | 7.72 | 6000 | 7.57 | 4220 | 5.39 | 28 | – | – | inactive | 22.5 days | – | – | – | – | – | – | – | –
17 | N=C(N)c1cc(OCCCCCOc2ccnc(C(=N)N)c2)ccn1 | 4.23 | 7.29 | 1160 | 7.80 | 3710 | 4.42 | 2 | – | – | inactive | 14 days | – | – | – | – | – | – | – | –
18 | N/C(=N\O)c1ccc(OCCCCCOc2ccc(/C(N)=N\O)cn2)nc1 | 4.79 | 4.56 | < 1 | 5.19 | 3 | < 4.00 | < 1 | – | – | – | – | – | – | inactive | 8.75 days | – | – | – | –
19 | N/C(=N/O)c1ccc(OCCCCCOc2ccc(/C(N)=N\O)nc2)cn1 | 3.78 | 3.97 | 2 | < 4.97 | < 16 | < 4.00 | < 2 | – | – | – | – | – | – | Active | >60 days | – | – | – | inactive
20 | CC(C)NC(=N)c1cc(OCCCCCOc2ccnc(C(=N)NC(C)C)c2)ccn1 | < 3.81 | 5.77 | > 91 | 5.88 | > 117 | < 4.00 | 2 | – | – | – | – | – | – | – | – | – | – | – | –
